According to ChEMBL document CHEMBL5712900, “JQ1 affects BRD2-dependent and independent transcription regulation without disrupting H4-hyperacetylated chromatin states” (2018):
The source made the active and inactive calls. The calls are words filed in the database; no cut-off is given here.

Columns and labels:
NCI-H23 [1] = test: Down regulation of FOSL1 gene expression in human NCI-H23 cells at 500 nM measured after 3 to 24 hrs by qPCR analysis; assay type: functional, cell-based; conditions: time 3-24 hrs
Method in brief: (§1)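 H23 cells were grown in RPMI-1640 with 10% FBS and plated 48 h before treatment at 170,000 cells/ml. Medium was replaced with fresh medium containing 500 nM JQ1 or matched DMSO, and cells were harvested at 3, 6, 12 and 24 h. Total RNA was extracted with TRIzol and assayed by SYBR qPCR (40 cycles). Expression was normalized to GAPDH and compared with DMSO. There were three biological replicates, each run in duplicate twice.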

NCI-H23 [2] = test: Effect in H4K5acK8ac global level enhancer region in human NCI-H23 cells at 500 nM incubated for 24 hrs by Chip-seq assay; assay type: functional, cell-based
Method in brief: (§2)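 H23 cells received 500 nM JQ1 or DMSO for 24 h and then underwent formaldehyde crosslinking. For spike-in ChIP-seq, H23 chromatin was mixed with Drosophila chromatin at 400:1 for H4K5acK8ac or 600:1 for BRD2, adding anti-H2Av antibody. Reads were normalized to Drosophila counts, with two biological replicates. Signals were averaged over peaks from untreated cells, and differential H4K5acK8ac peaks were called at FDR <0.05.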

NCI-H23 [3] = test: Down regulation of BCL2 gene expression in human NCI-H23 cells at 500 nM measured after 3 to 24 hrs by qPCR analysis; assay type: functional, cell-based; conditions: time 3-24 hrs; method in brief: as §1
NCI-H23 [4] = test: Effect in H4K5acK8ac global level super enhancer region in human NCI-H23 cells at 500 nM incubated for 24 hrs by Chip-seq assay; assay type: functional, cell-based; method in brief: as §2
NCI-H23 [5] = test: Down regulation of BRD4 gene expression in human NCI-H23 cells at 500 nM measured after 3 to 24 hrs by qPCR analysis; assay type: functional, cell-based; conditions: time 3-24 hrs; method in brief: as §1
NCI-H23 [6] = test: Effect in H4K5acK8ac subpopulation level in human NCI-H23 cells at 500 nM incubated for 24 hrs by Chip-seq assay; assay type: functional; method in brief: as §2
NCI-H23 [7] = test: Down regulation of CFLAIR gene expression in human NCI-H23 cells at 500 nM measured after 3 to 24 hrs by qPCR analysis; assay type: functional, cell-based; conditions: time 3-24 hrs; method in brief: as §1
NCI-H23 [8] = test: Effect on CTNNB1 gene expression in human NCI-H23 cells at 500 nM measured after 3 to 24 hrs by qPCR analysis; assay type: functional, cell-based; conditions: time 3-24 hrs; method in brief: as §1
NCI-H23 [9] = test: Down regulation of FOSL1 protein expression in human NCI-H23 cells at 500 nM measured after 3 to 24 hrs by […]; assay type: functional, cell-based; conditions: time 3-24 hrs
NCI-H23 [10] = test: Down regulation of WNT5A-2 gene expression in human NCI-H23 cells at 500 nM measured after 3 to 24 hrs by qPCR analysis; assay type: functional, cell-based; conditions: time 3-24 hrs; method in brief: as §1
NCI-H23 [11] = test: Induction of apoptosis in human NCI-H23 cells at 5 to 5000 nM incubated for 24 hsr by Green Apoptosis assay; assay type: functional, cell-based; conditions: dose 5-5000 nM, time 24.0 hrs
Method in brief: (§3)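 RFP-labelled H23 cells were seeded at 8,000 cells/well one day ahead and given JQ1 at 5, 50, 500, 1,000 or 5,000 nM. For apoptosis, Caspase-3/7 Green reagent (DEVD–NucView488) was added with the drug. Plates were imaged hourly for 24 h. Red (proliferating) or green (apoptotic) objects were counted per image and expressed as fold change versus 0 h.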

NCI-H23 [12] = test: Effect in H3K27ac global level in human NCI-H23 cells at 500 nM incubated for 24 hrs by Chip-seq assay; assay type: functional, cell-based
NCI-H23 [13] = test: Upregulation of MYC gene expression in human NCI-H23 cells at 500 nM measured after 3 to 24 hrs by qPCR analysis; assay type: functional, cell-based; conditions: time 3-24 hrs; method in brief: as §1
NCI-H23 [14] = test: Effect in H4K5acK8ac global level Promoter region in human NCI-H23 cells at 500 nM incubated for 24 hrs by Chip-seq assay; assay type: functional, cell-based; method in brief: as §2
NCI-H23 [15] = test: Down regulation of WNT2 gene expression in human NCI-H23 cells at 500 nM measured after 3 to 24 hrs by qPCR analysis; assay type: functional, cell-based; conditions: time 3-24 hrs; method in brief: as §1
NCI-H23 [16] = test: Effect in H3K27ac subpopulation level in human NCI-H23 cells at 500 nM incubated for 24 hrs by Chip-seq assay; assay type: functional, cell-based
[17] = target: Bromodomain-containing protein 2 (Homo sapiens) (UniProt P25440); conditions: NCI-H23, dose 500.0 nM, time 24.0 hrs
Sequence of Bromodomain-containing protein 2 (Homo sapiens) (P25440 whole entry, looked up): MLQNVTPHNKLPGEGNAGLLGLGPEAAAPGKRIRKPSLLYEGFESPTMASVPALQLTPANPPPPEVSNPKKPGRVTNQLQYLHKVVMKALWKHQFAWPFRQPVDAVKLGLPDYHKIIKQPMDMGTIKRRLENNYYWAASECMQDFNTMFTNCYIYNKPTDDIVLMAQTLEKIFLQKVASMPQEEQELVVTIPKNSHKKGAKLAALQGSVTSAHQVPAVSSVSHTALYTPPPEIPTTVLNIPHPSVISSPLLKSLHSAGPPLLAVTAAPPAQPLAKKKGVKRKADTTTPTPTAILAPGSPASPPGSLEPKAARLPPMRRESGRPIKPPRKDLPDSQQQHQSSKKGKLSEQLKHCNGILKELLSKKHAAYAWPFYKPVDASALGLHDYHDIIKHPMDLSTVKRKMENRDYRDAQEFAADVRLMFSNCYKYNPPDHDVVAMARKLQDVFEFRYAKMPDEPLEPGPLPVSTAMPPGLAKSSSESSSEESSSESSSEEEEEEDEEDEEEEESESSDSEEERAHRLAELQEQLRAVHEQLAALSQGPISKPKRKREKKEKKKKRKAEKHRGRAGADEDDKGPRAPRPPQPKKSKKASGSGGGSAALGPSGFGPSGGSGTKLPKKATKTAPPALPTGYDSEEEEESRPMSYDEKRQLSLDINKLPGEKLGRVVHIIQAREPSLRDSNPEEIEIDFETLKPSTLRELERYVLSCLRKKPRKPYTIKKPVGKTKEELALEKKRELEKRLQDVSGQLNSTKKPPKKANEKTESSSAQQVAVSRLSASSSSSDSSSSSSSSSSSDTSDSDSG

NCI-H23 [18] = test: Antiproliferation activity against human NCI-H23 cells assessed as decrease in cell proliferation at 5 to 5000 nM incubated for 24 hrs by Green Apoptosis Assay; assay type: functional, cell-based; conditions: dose 5-5000 nM; method in brief: as §3
NCI-H23 [19] = test: Down regulation of BRD2 gene expression in human NCI-H23 cells at 500 nM measured after 3 to 24 hrs by qPCR analysis; assay type: functional, cell-based; conditions: time 3-24 hrs; method in brief: as §1

Cc1sc2c(c1C)C(c1ccc(Cl)cc1)=N[C@@H](CC(=O)OC(C)(C)C)c1nnc(C)n1-2
Activity (NCI-H23 [1]): Active
Activity (NCI-H23 [2]): inactive
Activity (NCI-H23 [3]): Active
Activity (NCI-H23 [4]): inactive
Activity (NCI-H23 [5]): inactive
fold change (FC) (NCI-H23 [6]): 2
Activity (NCI-H23 [7]): Active
Activity (NCI-H23 [8]): Active
Activity (NCI-H23 [9]): Active
Activity (NCI-H23 [10]): Active
Activity (NCI-H23 [11]): Active
Activity (NCI-H23 [12]): inactive
Activity (NCI-H23 [13]): Active
Activity (NCI-H23 [14]): inactive
Activity (NCI-H23 [15]): Active
Activity (NCI-H23 [16]): Active
inhibition [17]: 100%
Activity (NCI-H23 [18]): Active
Activity (NCI-H23 [19]): inactive
